RAM network inh: inhibitors of the yeast RAM network, primary screen, dse1pr::URA3 reporter, 5-FOA selection; S. cerevisiae dse1pr::URA3 reporter, 5-FOA growth OD615, 2 d; analog-sensitive cbk1-as2 kinase mutant strain; inhibition, % at 50 µM; 190,000 tested, 1.8% active;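 active means inhibition above a set limit, 3 SD over mean compound inhibition, cut at about 8.4% in these data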;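 further: 0% = DMSO-only wells with no growth and 100% = 10 µM 1-NA-PP1 full growth; inhibition rescues growth on 5-FOA so higher OD means more RAM inhibition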
TNAP act hiacc: TNAP activators at high phosphate acceptor level, primary screen, biochemical, luminescence, uHTS; purified TNAP, CDP-star luminescence, 1 M DEA, 30 min; hits give high values; 0 = EDTA background, 1 = DMSO-only activity; activation factor at 20 µM; 200,000 tested, under 10 active;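 active means activation factor at least 2 at 20 µM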
Target sequence (P05186 whole entry, looked up): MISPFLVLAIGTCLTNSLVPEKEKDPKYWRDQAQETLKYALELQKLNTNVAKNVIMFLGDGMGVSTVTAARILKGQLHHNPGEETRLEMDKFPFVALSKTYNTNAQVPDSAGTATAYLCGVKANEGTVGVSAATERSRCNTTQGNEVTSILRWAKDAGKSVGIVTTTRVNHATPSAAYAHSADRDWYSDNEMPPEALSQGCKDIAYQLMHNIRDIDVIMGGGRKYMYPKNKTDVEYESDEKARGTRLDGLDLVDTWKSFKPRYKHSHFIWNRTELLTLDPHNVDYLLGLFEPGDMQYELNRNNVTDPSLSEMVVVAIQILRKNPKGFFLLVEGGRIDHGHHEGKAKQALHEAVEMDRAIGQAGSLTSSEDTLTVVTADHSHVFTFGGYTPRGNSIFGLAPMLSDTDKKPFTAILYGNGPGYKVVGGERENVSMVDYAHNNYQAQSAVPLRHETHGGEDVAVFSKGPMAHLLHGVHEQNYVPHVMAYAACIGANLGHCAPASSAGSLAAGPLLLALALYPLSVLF
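Assay system: human TNAP; Input: enzyme diluted 1/800 final; Reagent: CDP-star luminogenic substrate at 100 µM final; Timing: 30 min, room temperature; Signal: luminescence; Evaluation: TNAP activation factor scaled between EDTA and DMSO control wells.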
Yeast growth inh: growth inhibitors of yeast BB579 in restrictive medium, primary screen, yeast lifespan-shortening project, S. cerevisiae | OD615, 48 h | inhibition, % at 10 µM | 140,000 tested, 0.51% active | AID 804, 2007;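 active means inhibition above a set limit, 3 SD over the mean compound inhibition, cut at about 44% in these data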
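System: Saccharomyces cerevisiae DeaD strain BB579, replicative lifespan model yeast. Buffer or medium: restrictive glucose-based CSMM-D medium. Doses: one dose, 10 µM compound with 0.25% DMSO. Timing: 4 h preincubation and 48 h exposure at 30 °C. Detection: turbidity as optical density at 615 nm. Benchmarks: amphotericin B 10 µg/mL, positive.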
TNAP inh no acc: human TNAP enzyme inhibitors, primary screen, biochemical, luminescent, no phosphate acceptor, uHTS | Alkaline phosphatase, tissue-nonspecific isozyme (Homo sapiens), P05186 | purified TNAP, CDP-star luminescence, 30 min | inhibition, % at 20 µM | 200,000 tested, 0.26% active;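 active means tissue-nonspecific alkaline phosphatase inhibition above about 50% at 20 µM in the single-dose screen, limit read from the data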;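 further: 0% = DMSO negative control and 100% = EDTA positive control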
TNAP inh hi DEA: human TNAP enzyme inhibitors, primary screen, biochemical, luminescent, high phosphate acceptor level, uHTS; Alkaline phosphatase, tissue-nonspecific isozyme (Homo sapiens), P05186; purified TNAP, CDP-star luminescence, 1 M DEA; inhibition, % at 20 µM; 200,000 tested, 0.03% active; AID 1135, 2008;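 active means over 50% inhibition of tissue-nonspecific alkaline phosphatase at 20 µM in the single-dose screen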;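 further: plate controls were DMSO wells for no effect and EDTA-quenched wells as full inhibition for full effect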
Yeast life ext: compounds extending yeast replicative lifespan, primary screen, S. cerevisiae, OD615. S. cerevisiae growth with nicotinamide; deaD strain in restrictive glucose medium. inhibition of the nicotinamide effect, % at 10 µM. 130,000 tested, 0.68% active;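 active means inhibition above a set limit, placed 3 SD over the median of all compounds, cut at about 26% in these data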;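 further: 0% = nicotinamide-treated wells and 100% = cells grown without nicotinamide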
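assay system = DeaD-strain S. cerevisiae | measured by = absorbance at 615 nm | probe or stimulus = nicotinamide 1.5 mM | buffer or medium = CSMM-D glucose medium, restrictive | times = 48 h at 30 °C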
Starred values were filed as active, the others as inactive; nt = no result given. Hits are enriched below; roughly 2.8% of the tested compounds scored in any of these assays.

SMILES	RAM network inh	TNAP act hiacc	Yeast growth inh	TNAP inh no acc	TNAP inh hi DEA	Yeast life ext
Brc1ccc(CSc2ccc3nnc(-c4ccccn4)n3n2)cc1	9.9*	1	nt	-7	-1	nt
C/C(=N\NC(=O)c1cccc(N/N=C(\C)c2ccco2)c1)c1ccco1	2	1	nt	-17	-3	nt
COc1ccc(/C=C2\CCCC3C2=NN(C(=O)CSc2ncn[nH]2)C3c2ccc(OC)cc2)cc1 (stereo unspecified)	8.4*	1	-28	-8	0	-1
COC(=O)CCS(=O)(=O)c1nc(-c2ccccc2)cc(C(F)(F)F)n1	-1	1	-8	-1	-1	77*
Cc1cc2c(ncn2Cc2ccccc2)c([N+](=O)[O-])c1C	1	1.1	-20	-11	-6	-11
Cn1c(=O)c(C(=O)CN2CC(=O)Nc3ccccc32)c(N)n(Cc2ccccc2)c1=O	1	1.1	nt	-2	-6	nt
Cc1ccc(S(=O)(=O)N(C)C)cc1NC(=O)COC(=O)/C(=C/c1ccc(F)cc1)c1cccs1	2	1	-7	-6	-5	19
COc1ccc(OC)c(C(c2nnnn2CCC(C)C)N2CCN(C(=O)c3ccco3)CC2)c1 (stereo unspecified)	0	1.1	-36	-14	-9	-3
CCOc1ccccc1C(=O)N[C@H](C(=O)OCc1cc(=O)oc2cc(C)ccc12)C(C)C	9.7*	1	-30	-8	-2	7
CCCCOc1ccc(C(=O)OCC(=O)Nc2cc(C)c(C)cc2[N+](=O)[O-])cc1	11*	1.1	-40	-6	-5	6
CCOC(=O)c1c(-c2ccco2)csc1N	2	1	-42	-17	-4	-10
CSc1nnc(C)c(=O)n1COC(=O)COc1ccc(Cl)cc1	0	1.1	nt	-12	-5	nt
CCCCC(=O)N(c1ccc(C(=O)O)cc1)c1nc(-c2ccc(Cl)cc2)c(CC)s1	4	1	nt	1	2	nt
Cc1ccc(/C=C2\SC(=S)N(CCCC(=O)Nc3nccs3)C2=O)cc1	5	0.9	-9	-1	10	5
O=C(CSc1ccc(Cl)cc1)NCc1ccco1	0	1	nt	-5	-2	nt
O=C(NCCc1ccc(Cl)cc1)C1CCC(=O)N1Cc1ccc(F)cc1 (stereo unspecified)	0	1.1	18	-28	-8	-5
O=S(=O)(NCC1CCCO1)c1ccc(Br)s1 (stereo unspecified)	0	1	-21	-7	-4	-3
CC1=NN(c2ccc(C(F)(F)F)cn2)C(=O)C1	-1	1	-23	-4	2	58*
CCn1c(CSc2nc3ccccc3s2)nnc1SCC(=O)c1ccc(O)c(O)c1	5	0.9	-62	80*	11	-7
c1ccc(-c2n[nH]c3c2CCC3)cc1	1	1	12	73*	-3	-7
O=[N+]([O-])c1ccc(Oc2ccc(S(=O)(=O)Nc3ccccc3)cc2)cc1	9.8*	1	-28	-8	0	-1
Nc1[nH]n2c(=O)cc(-c3ccccc3)nc2c1N=Nc1ccc2c(c1)OCO2	10*	0.8	nt	17	21	nt
COc1ccccc1NS(=O)(=O)c1cc([N+](=O)[O-])ccc1N/N=C/c1c(C)[nH]c2ccccc12	11*	0.7	-43	24	32	-5
Cc1ccc(-c2nc(N)sc2-c2ccccc2)cc1C	-1	1	79*	-8	-1	-6
